Assay results: ChEMBL document CHEMBL1914406, “Inhibitory effect of novel 5-O-acyl juglones on mammalian DNA polymerase activity, cancer cell growth and inflammatory response” (Bioorg Med Chem, 2011)
Activity calls are given as the source filed them. No cut-off for these calls is given here.

Key:
[1] = biological target: T1, DNA polymerase kappa (Homo sapiens) (UniProt Q9UBT6); experiment: Inhibition of C-terminal His6-tagged human DNA polymerase kappa (amino acids 1 to 560) using bovine deoxyribonuclease 1-treated DNA and dNTP as the DNA template-primer and nucleotide substrate at 10 uM after 60 mins
T1 sequence (whole entry): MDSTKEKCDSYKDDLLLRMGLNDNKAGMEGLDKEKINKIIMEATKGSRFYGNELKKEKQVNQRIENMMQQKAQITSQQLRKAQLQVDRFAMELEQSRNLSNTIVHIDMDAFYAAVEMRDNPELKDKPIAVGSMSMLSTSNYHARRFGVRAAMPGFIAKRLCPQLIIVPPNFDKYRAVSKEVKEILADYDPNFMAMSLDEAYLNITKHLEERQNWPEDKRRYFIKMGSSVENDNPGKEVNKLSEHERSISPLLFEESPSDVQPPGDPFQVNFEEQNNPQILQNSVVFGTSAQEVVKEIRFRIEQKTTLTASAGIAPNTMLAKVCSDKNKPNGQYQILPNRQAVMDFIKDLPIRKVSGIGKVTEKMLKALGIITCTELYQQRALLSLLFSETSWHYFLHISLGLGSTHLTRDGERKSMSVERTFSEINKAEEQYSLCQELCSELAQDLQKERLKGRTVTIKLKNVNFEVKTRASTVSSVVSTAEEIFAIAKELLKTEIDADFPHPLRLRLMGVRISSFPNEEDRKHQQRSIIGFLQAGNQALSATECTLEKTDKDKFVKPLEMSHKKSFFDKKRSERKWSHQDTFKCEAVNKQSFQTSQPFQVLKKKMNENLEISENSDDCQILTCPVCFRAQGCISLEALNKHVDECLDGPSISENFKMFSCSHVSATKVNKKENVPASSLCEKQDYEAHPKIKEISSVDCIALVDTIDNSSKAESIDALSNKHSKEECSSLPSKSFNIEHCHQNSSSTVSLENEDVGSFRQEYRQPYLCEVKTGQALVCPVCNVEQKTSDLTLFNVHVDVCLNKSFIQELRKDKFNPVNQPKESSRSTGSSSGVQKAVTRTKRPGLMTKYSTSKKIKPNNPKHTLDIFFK

Polynucleotide kinase = Polynucleotide kinase (Enterobacteria phage T4, UniProt P06855); experiment: Inhibition of T4 polynucleotide kinase using 5'-hydroxyl termini of DNA and [gamma-32ATP] after 30 mins by liquid scintillation counting; design: species or system Tequatrovirus T4
Polynucleotide kinase, sequence (P06855 whole entry): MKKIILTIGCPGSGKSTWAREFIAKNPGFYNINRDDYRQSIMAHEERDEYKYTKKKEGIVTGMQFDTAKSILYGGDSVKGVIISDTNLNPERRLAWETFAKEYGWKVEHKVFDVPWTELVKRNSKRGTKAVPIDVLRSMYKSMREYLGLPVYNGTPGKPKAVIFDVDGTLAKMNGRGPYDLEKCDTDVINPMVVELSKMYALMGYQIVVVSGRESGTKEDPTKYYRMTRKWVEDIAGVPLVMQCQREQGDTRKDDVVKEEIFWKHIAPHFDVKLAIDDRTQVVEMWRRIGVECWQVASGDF

[2] = biological target: DNA-directed DNA/RNA polymerase mu (Homo sapiens, UniProt Q9NP87); experiment: Inhibition of His-tagged human DNA polymerase mu using poly(dA)/oligo(dT)18 (A/T = 2/1) and dTTP as the DNA template-primer and nucleotide substrate after 60 mins
DNA-directed DNA/RNA polymerase mu, sequence (Q9NP87 whole entry): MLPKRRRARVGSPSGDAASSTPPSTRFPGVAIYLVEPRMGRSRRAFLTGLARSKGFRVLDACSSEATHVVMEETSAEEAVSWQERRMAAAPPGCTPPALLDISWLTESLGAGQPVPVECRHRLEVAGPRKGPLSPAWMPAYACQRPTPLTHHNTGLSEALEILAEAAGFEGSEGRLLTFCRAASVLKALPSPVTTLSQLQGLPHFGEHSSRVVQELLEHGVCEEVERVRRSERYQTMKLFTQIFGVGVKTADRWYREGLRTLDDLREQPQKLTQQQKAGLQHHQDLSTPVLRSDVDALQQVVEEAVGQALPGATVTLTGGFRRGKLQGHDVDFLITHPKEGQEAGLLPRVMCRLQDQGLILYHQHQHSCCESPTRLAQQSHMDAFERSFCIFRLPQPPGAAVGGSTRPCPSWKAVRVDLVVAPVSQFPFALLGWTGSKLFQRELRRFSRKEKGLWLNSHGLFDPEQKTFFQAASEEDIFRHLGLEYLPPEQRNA
Procedure, shortened: (§1)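 Compound in DMSO, sonicated 30 s. Premixed 0 °C, 10 min with enzyme (0.05 units) in 50 mM Tris-HCl pH 7.5, 1 mM DTT, 50% glycerol, 0.1 mM EDTA, then added to standard reaction mixture. Template-primers: poly(dA)/oligo(dT)18 (2/1) for pols, oligo(dT)18 for TdT, poly(rA)/oligo(dT)18 for HIV-1 RT, with [3H]dTTP. 60 min at 37 °C (Taq 74 °C). Activity relative to no-inhibitor control; mean ± SE of three experiments.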

Deoxyribonuclease-1 = Deoxyribonuclease-1 (Bos taurus, UniProt P00639); experiment: Inhibition of bovine deoxyribonuclease I by agarose gel electrophoresis
Deoxyribonuclease-1, sequence (P00639 whole entry): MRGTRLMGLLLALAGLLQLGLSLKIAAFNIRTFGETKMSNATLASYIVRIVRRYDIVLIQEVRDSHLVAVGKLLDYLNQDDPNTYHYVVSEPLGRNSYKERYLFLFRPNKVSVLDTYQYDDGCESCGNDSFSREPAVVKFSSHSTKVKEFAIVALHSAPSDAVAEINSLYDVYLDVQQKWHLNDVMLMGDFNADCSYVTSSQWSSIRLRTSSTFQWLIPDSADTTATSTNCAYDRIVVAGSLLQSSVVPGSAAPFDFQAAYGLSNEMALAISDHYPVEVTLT

[3] = Inhibition of histidine-tagged human DNA polymerase gamma using poly(dA)/oligo(dT)18 (A/T = 2/1) and dTTP as the DNA template-primer and nucleotide substrate after 60 mins; procedure, shortened: as §1
[4] = biological target: T1, DNA polymerase kappa (Homo sapiens); experiment: Inhibition of C-terminal His6-tagged human DNA polymerase kappa (amino acids 1 to 560) using poly(dA)/oligo(dT)18 (A/T = 2/1) and dTTP as the DNA template-primer and nucleotide substrate at 10 uM after 60 mins
[5] = Inhibition of rice DNA polymerase lambda using poly(dA)/oligo(dT)18 (A/T = 2/1) and dTTP as the DNA template-primer and nucleotide substrate after 60 mins; design: species or system Oryza sativa; procedure, shortened: as §1
DNA polymerase kappa = DNA polymerase kappa (Homo sapiens, UniProt Q9UBT6); experiment: Inhibition of C-terminal His6-tagged human DNA polymerase kappa (amino acids 1 to 560) using poly(dA)/oligo(dT)18 (A/T = 2/1) and dTTP as the DNA template-primer and nucleotide substrate after 60 mins; procedure, shortened: as §1
Bos taurus = species: Bos taurus; experiment: Inhibition of calf DNA polymerase alpha using poly(dA)/oligo(dT)18 (A/T = 2/1) and dTTP as the DNA template-primer and nucleotide substrate at 10 uM after 60 mins; procedure, shortened: as §1
[6] = Inhibition of cauliflower DNA polymerase alpha using poly(dA)/oligo(dT)18 (A/T = 2/1) and dTTP as the DNA template-primer and nucleotide substrate after 60 mins; design: species or system Brassica oleracea var. botrytis; procedure, shortened: as §1
[7] = biological target: DNA nucleotidylexotransferase (Bos taurus, UniProt P06526); experiment: Inhibition of calf thymus TdT using oligo(dT)18 (3'-OH) and dTTP as the DNA template-primer and nucleotide substrate after 60 mins; procedure, shortened: as §1
DNA nucleotidylexotransferase, sequence (P06526 whole entry): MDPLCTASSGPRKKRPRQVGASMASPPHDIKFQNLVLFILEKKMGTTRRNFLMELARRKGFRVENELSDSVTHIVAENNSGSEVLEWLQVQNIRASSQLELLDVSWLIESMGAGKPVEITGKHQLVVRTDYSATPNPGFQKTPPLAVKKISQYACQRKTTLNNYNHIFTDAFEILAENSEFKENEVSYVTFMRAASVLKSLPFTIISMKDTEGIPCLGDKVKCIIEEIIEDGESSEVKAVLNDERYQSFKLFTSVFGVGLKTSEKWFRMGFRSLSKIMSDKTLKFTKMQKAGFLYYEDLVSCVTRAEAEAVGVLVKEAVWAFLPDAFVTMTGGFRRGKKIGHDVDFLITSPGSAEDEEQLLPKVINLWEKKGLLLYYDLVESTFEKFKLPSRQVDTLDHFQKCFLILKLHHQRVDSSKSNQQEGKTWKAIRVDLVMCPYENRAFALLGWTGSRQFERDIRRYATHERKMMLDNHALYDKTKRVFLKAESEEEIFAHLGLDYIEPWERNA

[8] = biological target: T2, DNA polymerase lambda (Homo sapiens) (UniProt Q9UGP5); experiment: Inhibition of recombinant His-tagged human DNA polymerase lambda using poly(dA)/oligo(dT)18 (A/T = 2/1) and dTTP as the DNA template-primer and nucleotide substrate at 10 uM after 60 mins; procedure, shortened: as §1
T2 sequence (whole entry): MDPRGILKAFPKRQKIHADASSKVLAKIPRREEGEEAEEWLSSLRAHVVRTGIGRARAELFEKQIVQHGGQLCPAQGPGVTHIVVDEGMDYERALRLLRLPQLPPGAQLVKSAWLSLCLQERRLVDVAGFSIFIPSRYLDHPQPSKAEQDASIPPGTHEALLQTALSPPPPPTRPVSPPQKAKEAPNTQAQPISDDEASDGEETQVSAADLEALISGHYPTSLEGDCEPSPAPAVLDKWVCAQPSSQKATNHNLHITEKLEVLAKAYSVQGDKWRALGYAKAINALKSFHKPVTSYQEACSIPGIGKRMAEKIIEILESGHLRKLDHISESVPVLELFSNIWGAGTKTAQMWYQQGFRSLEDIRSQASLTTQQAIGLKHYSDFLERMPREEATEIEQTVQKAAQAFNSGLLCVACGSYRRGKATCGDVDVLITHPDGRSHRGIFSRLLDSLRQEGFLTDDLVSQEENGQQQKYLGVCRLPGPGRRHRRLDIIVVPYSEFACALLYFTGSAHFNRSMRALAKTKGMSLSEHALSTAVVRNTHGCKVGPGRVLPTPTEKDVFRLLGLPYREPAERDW

[9] = biological target: DNA-directed DNA polymerase (Enterobacteria phage T4, UniProt P04415); experiment: Inhibition of T4 pol using poly(dA)/oligo(dT)18 (A/T = 2/1) and dTTP as the DNA template-primer and nucleotide substrate after 60 mins; design: species or system Tequatrovirus T4; procedure, shortened: as §1
DNA-directed DNA polymerase, sequence (P04415 whole entry): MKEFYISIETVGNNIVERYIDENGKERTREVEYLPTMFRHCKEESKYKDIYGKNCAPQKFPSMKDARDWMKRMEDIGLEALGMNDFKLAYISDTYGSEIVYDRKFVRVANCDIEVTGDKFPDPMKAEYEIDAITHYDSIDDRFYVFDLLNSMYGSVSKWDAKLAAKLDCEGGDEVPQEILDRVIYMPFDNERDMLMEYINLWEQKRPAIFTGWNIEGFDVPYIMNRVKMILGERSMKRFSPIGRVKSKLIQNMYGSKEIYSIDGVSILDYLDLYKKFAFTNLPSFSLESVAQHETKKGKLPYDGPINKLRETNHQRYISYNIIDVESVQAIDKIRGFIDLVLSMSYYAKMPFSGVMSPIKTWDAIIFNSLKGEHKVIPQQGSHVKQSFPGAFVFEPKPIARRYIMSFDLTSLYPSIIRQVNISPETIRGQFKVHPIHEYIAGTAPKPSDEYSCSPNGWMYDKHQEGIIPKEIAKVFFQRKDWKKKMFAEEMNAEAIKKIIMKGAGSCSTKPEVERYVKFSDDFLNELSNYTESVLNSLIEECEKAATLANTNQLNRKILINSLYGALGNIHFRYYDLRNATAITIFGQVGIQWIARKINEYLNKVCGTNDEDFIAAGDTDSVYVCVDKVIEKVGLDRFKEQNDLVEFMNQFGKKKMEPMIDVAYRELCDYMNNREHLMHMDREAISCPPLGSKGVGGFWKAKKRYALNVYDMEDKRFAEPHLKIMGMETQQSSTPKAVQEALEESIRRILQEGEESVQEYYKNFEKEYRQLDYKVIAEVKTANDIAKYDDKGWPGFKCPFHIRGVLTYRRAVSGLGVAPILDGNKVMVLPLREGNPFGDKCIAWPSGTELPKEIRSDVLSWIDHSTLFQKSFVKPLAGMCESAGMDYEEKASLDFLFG

[10] = biological target: Human immunodeficiency virus type 1 reverse transcriptase (Human immunodeficiency virus 1, UniProt Q72547); experiment: Inhibition of HIV-1 reverse transcriptase using poly(rA)/oligo(dT)18(A/T = 2/1) and dTTP as the DNA template-primer and nucleotide substrate after 60 mins; procedure, shortened: as §1

Structure (SMILES)	inhibition [1]	IC50 (Polynucleotide kinase) [µM]	IC50 [2] [µM]	IC50 (Deoxyribonuclease-1) [µM]	IC50 [3] [µM]	inhibition [4]	IC50 [5] [µM]	IC50 (DNA polymerase kappa) [µM]	inhibition (Bos taurus)	IC50 [6] [µM]	IC50 [7] [µM]	inhibition [8]	IC50 [9] [µM]	IC50 [10] [µM]
CCCCCCCCCCCC(=O)Oc1cccc2c1C(=O)C=CC2=O	Active	> 100	7.9	> 100	6.5	Active	> 100	6.8	Active	> 100	8.4	Active	> 100	> 100
CCCCCCCC/C=C\CCCCCCCC(=O)Oc1cccc2c1C(=O)C=CC2=O	Active	> 100	10.8	> 100	0.72	Active	> 200	8.1	Active	> 200	11.9	Active	> 100	> 100
